Experimental data from ChEMBL document CHEMBL5620421, “2,6-Disubstituted 7-(naphthalen-2-ylmethyl)-7H-purines as a new class of potent antitubercular agents inhibiting DprE1” (Eur J Med Chem, 2023).
In brackets after ≈: the same amount, converted by molar mass. Activity calls are given as the source filed them. The calls are words filed in the database; no cut-off is given here.

Assays:
[1] = system: Mycobacterium tuberculosis; test: Antitubercular activity against Mycobacterium tuberculosis CNCTC My 331/88 (H37Rv) assessed as inhibition of bacterial growth measured after 14 days of incubation by Sulas semisynthetic medium based assay; format: functional; details: 336 h, time 14 day
How it was run: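 Micromethod MIC in Sula's semisynthetic medium. MIC is the lowest concentration inhibiting >99% of the mycobacterial population. Isoniazid was the standard drug.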

Mycobacterium kansasii [2] = test: Antitubercular activity against Mycobacterium kansasii CNCTC My 235/80 assessed as inhibition of bacterial growth measured after 14 days of incubation by Sulas semisynthetic medium based assay; format: functional; details: CNCTC My 235/80, 336 h, time 14 day
How it was run: (§1)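 Micromethod in Sula's semisynthetic medium. MIC is the lowest concentration inhibiting >99% of the mycobacterial population. Isoniazid was the standard.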

Mycobacterium avium [3] = test: Antitubercular activity against Mycobacterium avium CNCTC My 330/88 assessed as inhibition of bacterial growth measured after 14 days of incubation by Sulas semisynthetic medium based assay; format: functional; details: CNCTC My 330/88, 336 h, time 14 day
How it was run: (§2)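 M. avium was tested by the micromethod in Sula's semisynthetic medium. Compounds in DMSO at 1000 to 0.5 μmol/L. Incubation at 37 °C, read at 14 and 21 days. MIC is the lowest concentration giving >99% growth inhibition.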

[4] = Stability in human plasma assessed as compound remaining at 1 uM incubated for 15 to 120 mins by LC-MS analysis; format: ADME, cell-free; details: time 15-120 min, read-out: Stability
How it was run: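 Stopped with acetonitrile containing internal standard and centrifuged at 12,000 rpm for 5 min at 4 °C. Supernatant analysed by LC-MS in positive mode. % remaining taken from compound/IS peak-area ratios at 120 versus 0 min.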

Klebsiella pneumoniae = test: Antibacterial activity against ESBL negative Klebsiella pneumoniae C1950 assessed as inhibition of bacterial growth incubated for 24 to 48 hrs by microdilution broth method; format: functional, organism-based; details: time 24-48 hrs
How it was run: (§3)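 Clinical isolates kept at –70 °C and subcultured twice on Mueller-Hinton agar, using the second subculture. Broth microdilution in Mueller-Hinton broth at pH 7.4 with two-fold serial compound dilutions and DMSO ≤1% final. Inoculum was 10 μL of a 1.5 × 10⁸ CFU/mL suspension. Incubated at 36 °C ± 1 °C and read at 24 h and 48 h. MIC taken as 95% growth inhibition.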

[5] = Selectivity index, ratio of IC50 for cytotoxicity against human HepG2 cells by MTT assay to MIC99 for antitubercular activity against Mycobacterium tuberculosis CNCTC My 331/88 (H37Rv) assessed as inhibition of bacterial growth measured after 14 days of incubation; format: functional; details: time 14 day
How it was run: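 HepG2 cells, 15 × 10³/well, were attached overnight and exposed 24 h to serial dilutions (DMSO ≤1%). Read by MTT at 0.5 mg/mL for 1 h and 570 nm. IC50 from 4-parameter regression, three independent experiments in triplicate. SI is HepG2 IC50 divided by H37Rv MIC99.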

[6] = system: Mycobacterium tuberculosis; test: Antimycobacterial activity against MDR clinical isolate Mycobacterium tuberculosis 234/2005 assessed as inhibition of mycobacterial growth measured after 14 to 21 days of incubation by Sulas semisynthetic medium based assay; format: functional; details: time 14-21 day
How it was run: (§4)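 Clinical MDR/XDR M. tuberculosis isolates were tested by the Sula's semisynthetic medium micromethod. Compounds in DMSO at 1000 to 0.5 μmol/L, in twofold-type steps. Incubation at 37 °C, read at 14 and 21 days. MIC99 is the lowest concentration inhibiting >99% of growth. Drug resistance or susceptibility of each isolate is to amikacin, clofazimine, gentamicin, ofloxacin, streptomycin and the others listed.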

Mycobacterium avium [7] = test: Antitubercular activity against Mycobacterium avium CNCTC My 330/88 assessed as inhibition of bacterial growth measured after 21 days of incubation by Sulas semisynthetic medium based assay; format: functional; details: CNCTC My 330/88, 504 h, time 21 day; how it was run: as §2
[8] = Half life in human liver microsomes at 3 uM incubated for 5 to 45 min in presence of NADPH by LC-MS analysis; format: ADME, Microsome; details: time 5-45 min
[9] = Aqueous solubility of compound incubated for 20 mins by UV-Visible spectrophotometric analysis; format: physicochemical; details: buffer
How it was run: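 Solubility in ultrapure water containing 5% DMSO. Absorbance taken at each compound's λmax and compared with a six-point calibration made by serial dilution of a 50 μM standard, fitted by linear regression. Over-saturated solutions were sonicated at 37 °C for 10 min and centrifuged at 8000 RPM for 10 min. Supernatant absorbance was read, after dilution with 5% DMSO/water if above the calibration range.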

[10] = system: Mycobacterium tuberculosis; test: Antimycobacterial activity against MDR clinical isolate Mycobacterium tuberculosis 7357/1998 assessed as inhibition of mycobacterial growth measured after 14 to 21 days of incubation by Sulas semisynthetic medium based assay; format: functional; details: time 14-21 day; how it was run: as §4
Staphylococcus aureus = test: Antibacterial activity against methicilin-resistant Staphylococcus aureus C1923 assessed as inhibition of bacterial growth incubated for 24 to 48 hrs by microdilution broth method; format: functional, organism-based; details: time 24-48 hrs
How it was run: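 Clinical isolates, stored at −70 °C, were passaged twice on Mueller-Hinton agar. Broth microdilution in Mueller-Hinton broth, pH 7.4, with twofold serial dilutions. DMSO was at most 1% final. Inoculum 1.5 × 10⁸ CFU/mL suspension. MIC is 95% growth inhibition, read after 24 and 48 h at 36 °C.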

[11] = system: Mycobacterium tuberculosis; test: Antimycobacterial activity against MDR clinical isolate Mycobacterium tuberculosis PRAHA 131 assessed as inhibition of mycobacterial growth measured after 14 to 21 days of incubation by Sulas semisynthetic medium based assay; format: functional; details: time 14-21 day; how it was run: as §4
[12] = system: Mycobacterium tuberculosis; test: Antimycobacterial activity against MDR clinical isolate Mycobacterium tuberculosis 8666/2010 assessed as inhibition of mycobacterial growth measured after 14 to 21 days of incubation by Sulas semisynthetic medium based assay; format: functional; details: time 14-21 day; how it was run: as §4
[13] = system: Mycobacterium tuberculosis; test: Antimycobacterial activity against XDR clinical isolate Mycobacterium tuberculosis PRAHA 131 assessed as inhibition of mycobacterial growth measured after 14 to 21 days of incubation by Sulas semisynthetic medium based assay; format: functional; details: time 14-21 day; how it was run: as §4
Mycobacterium kansasii [14] = test: Antitubercular activity against Mycobacterium kansasii CNCTC My 235/80 assessed as inhibition of bacterial growth measured after 7 days of incubation by Sulas semisynthetic medium based assay; format: functional; details: CNCTC My 235/80, 168 h, time 7 day; how it was run: as §1
Mycobacterium kansasii [15] = test: Antitubercular activity against Mycobacterium kansasii CNCTC My 235/80 assessed as inhibition of bacterial growth measured after 21 days of incubation by Sulas semisynthetic medium based assay; format: functional; details: CNCTC My 235/80, 504 h, time 21 day; how it was run: as §1
Escherichia coli = test: Antibacterial activity against Escherichia coli A1235 assessed as inhibition of bacterial growth incubated for 24 to 48 hrs by microdilution broth method; format: functional, organism-based; details: time 24-48 hrs; how it was run: as §3
H9c2 = test: Cytotoxicity against rat H9c2 cells assessed as cell viability incubated for 72 hrs by MTT spectrophotometric analysis; format: functional, cell-based; details: H9c2, 72 h
How it was run: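 HepG2 or rat H9c2 cells in DMEM with FBS, seeded at 10,000 cells/well. Treated 24 h later for 72 h, with 0.1% DMSO vehicle and 1% Triton X-100 as controls. MTT added (3 mg/mL solution) for 2 h at 37 °C, then cells lysed in isopropanol/0.1 M HCl/5% Triton X-100. Read at 570 nm minus 690 nm. Viability expressed as % of vehicle; IC50 derived where reached. At least four independent experiments.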

Compound	MIC99 [1]	MIC99 (Mycobacterium kansasii [2])	MIC99 (Mycobacterium avium [3])	remaining at 1 µM [4]	Activity (Klebsiella pneumoniae)	Selectivity Index [5]	MIC99 [6]	MIC99 (Mycobacterium avium [7])	half-life at 3 µM [8]	solubility at 20 min [9]	MIC99 [10]	Activity (Staphylococcus aureus)	MIC99 [11]	MIC99 [12]	MIC99 [13]	MIC99 (Mycobacterium kansasii [14])	MIC99 (Mycobacterium kansasii [15])	Activity (Escherichia coli)	IC50 (H9c2)
c1ccc2cc(Cn3cnc4nc(N5CCOCC5)nc(NC5CCC5)c43)ccc2c1	2 µM (≈ 0.829 µg/mL)	8 µM (≈ 3.32 µg/mL)	250 µM (≈ 104 µg/mL)	97.5%	inactive	16.5	4 µM (≈ 1.66 µg/mL)	500 µM (≈ 207 µg/mL)	37.9 min	159 µM (≈ 65.9 µg/mL)	4 µM (≈ 1.66 µg/mL)	Active	4 µM (≈ 1.66 µg/mL)	4 µM (≈ 1.66 µg/mL)	8 µM (≈ 3.32 µg/mL)	8 µM (≈ 3.32 µg/mL)	8 µM (≈ 3.32 µg/mL)	inactive	–
CCOc1nc(N2CCOCC2)nc2ncn(Cc3ccc4ccccc4c3)c12	1 µM (≈ 0.389 µg/mL)	16 µM (≈ 6.23 µg/mL)	> 500 µM	99.6%	inactive	43.45	–	> 500 µM	56.8 min	81.3 µM (≈ 31.7 µg/mL)	–	inactive	2 µM (≈ 0.779 µg/mL)	2 µM (≈ 0.779 µg/mL)	4 µM (≈ 1.56 µg/mL)	8 µM (≈ 3.12 µg/mL)	16 µM (≈ 6.23 µg/mL)	inactive	> 50 µM
CCNc1nc(N2CCOCC2)nc2ncn(Cc3ccc4ccccc4c3)c12	1 µM (≈ 0.388 µg/mL)	8 µM (≈ 3.11 µg/mL)	250 µM (≈ 97.1 µg/mL)	95.5%	inactive	63.88	–	250 µM (≈ 97.1 µg/mL)	51.3 min	150 µM (≈ 58.4 µg/mL)	–	inactive	2 µM (≈ 0.777 µg/mL)	2 µM (≈ 0.777 µg/mL)	4 µM (≈ 1.55 µg/mL)	4 µM (≈ 1.55 µg/mL)	8 µM (≈ 3.11 µg/mL)	inactive	> 50 µM
Nc1nc(N2CCOCC2)nc2ncn(Cc3ccc4ccccc4c3)c12	1 µM (≈ 0.36 µg/mL)	16 µM (≈ 5.77 µg/mL)	> 500 µM	103%	inactive	>125	–	> 500 µM	82.5 min	97.7 µM (≈ 35.2 µg/mL)	–	inactive	2 µM (≈ 0.721 µg/mL)	2 µM (≈ 0.721 µg/mL)	4 µM (≈ 1.44 µg/mL)	–	16 µM (≈ 5.77 µg/mL)	inactive	> 50 µM
c1ccc(CNc2nc(N3CCOCC3)nc3ncn(Cc4ccc5ccccc5c4)c23)cc1	2 µM (≈ 0.901 µg/mL)	4 µM (≈ 1.8 µg/mL)	64 µM (≈ 28.8 µg/mL)	99.2%	inactive	16.9	2 µM (≈ 0.901 µg/mL)	64 µM (≈ 28.8 µg/mL)	19.3 min	58.9 µM (≈ 26.5 µg/mL)	2 µM (≈ 0.901 µg/mL)	inactive	4 µM (≈ 1.8 µg/mL)	4 µM (≈ 1.8 µg/mL)	4 µM (≈ 1.8 µg/mL)	4 µM (≈ 1.8 µg/mL)	8 µM (≈ 3.6 µg/mL)	inactive	–
